From publication PMC6172068 (Cancer Science, 2018)

Assay: Safety and tolerability
Type: in vivo, Japanese patients
Settings: for Stomatitis / Subdural hematoma / Syncope / Thrombocytopenia / Tumor-associated fever / Vomiting / Anemia / Bone pain / Constipation / Corneal erosion / Cough / Diarrhea / Disseminated intravascular coagulation / Dysesthesia / Dysgeusia / ECG prolonged QT interval / Elevated ALT / Elevated AST / Elevated blood creatine phosphokinase / Elevated blood lactate dehydrogenase / Elevated liver enzymes (ALT, AST, and alkaline phosphatase) / Epistaxis / Febrile neutropenia / Headache / Hematoma / Hypertension / Hypokalemia / Hypotension / Hypoxia / Increased amylase / Insomnia / Lung infection / Nausea / Pleural effusion / Pneumonia / Pyrexia / Rash / Renal impairment / Sepsis / Somnolence: N = 24
Method in brief: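 In this open-label study, once-daily oral dosing escalated 20–300 mg/d by Bayesian continual reassessment. DLTs were judged from Cycles 0 and 1, and MTD/RD came from the posterior mean DLT rate plus investigator assessment. Treatment-emergent AEs were graded by NCI-CTCAE v4.0 for seriousness, duration and relatedness. The safety analysis set comprised all patients given ≥1 dose.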

SMILES: CCc1nc(C(N)=O)c(Nc2ccc(N3CCC(N4CCN(C)CC4)CC3)c(OC)c2)nc1NC1CCOCC1 [gilteritinib]
- Stomatitis (Grade 1-2): 5 (20.8%) n (%)
- Subdural hematoma (Grade 1-2): 1 (4.2%) n (%)
- Syncope (Grade 1-2): 0 n (%)
- Thrombocytopenia (Grade 1-2): 0 n (%)
- Tumor-associated fever (Grade 1-2): 2 (8.3%) n (%)
- Vomiting (Grade 1-2): 2 (8.3%) n (%)
- Anemia (Grade 3): 2 (8.3%) n (%)
- Bone pain (Grade 3): 1 (4.2%) n (%)
- Constipation (Grade 3): 0 n (%)
- Corneal erosion (Grade 3): 0 n (%)
- Cough (Grade 3): 0 n (%)
- Diarrhea (Grade 3): 1 (4.2%) n (%)
- Disseminated intravascular coagulation (Grade 3): 3 (12.5%) n (%)
- Dysesthesia (Grade 3): 0 n (%)
- Dysgeusia (Grade 3): 0 n (%)
- ECG prolonged QT interval (Grade 3): 1 (4.2%) n (%)
- Elevated ALT (Grade 3): 0 n (%)
- Elevated AST (Grade 3): 0 n (%)
- Elevated blood creatine phosphokinase (Grade 3): 2 (8.3%) n (%)
- Elevated blood lactate dehydrogenase (Grade 3): 1 (4.2%) n (%)
- Elevated liver enzymes (ALT, AST, and alkaline phosphatase) (Grade 3): 0 n (%)
- Epistaxis (Grade 3): 0 n (%)
- Febrile neutropenia (Grade 3): 3 (12.5%) n (%)
- Headache (Grade 3): 0 n (%)
- Hematoma (Grade 3): 0 n (%)
- Hypertension (Grade 3): 0 n (%)
- Hypokalemia (Grade 3): 1 (4.2%) n (%)
- Hypotension (Grade 3): 0 n (%)
- Hypoxia (Grade 3): 0 n (%)
- Increased amylase (Grade 3): 1 (4.2%) n (%)
- Insomnia (Grade 3): 0 n (%)
- Lung infection (Grade 3): 1 (4.2%) n (%)
- Nausea (Grade 3): 0 n (%)
- Pleural effusion (Grade 3): 0 n (%)
- Pneumonia (Grade 3): 3 (12.5%) n (%)
- Pyrexia (Grade 3): 0 n (%)
- Rash (Grade 3): 0 n (%)
- Renal impairment (Grade 3): 0 n (%)
- Sepsis (Grade 3): 1 (4.2%) n (%)
- Somnolence (Grade 3): 0 n (%)
- Stomatitis (Grade 3): 0 n (%)
- Subdural hematoma (Grade 3): 0 n (%)
- Syncope (Grade 3): 2 (8.3%) n (%)
- Thrombocytopenia (Grade 3): 2 (8.3%) n (%)
- Tumor-associated fever (Grade 3): 0 n (%)
- Vomiting (Grade 3): 0 n (%)
- Anemia (Grade 4): 0 n (%)
- Bone pain (Grade 4): 0 n (%)
- Constipation (Grade 4): 0 n (%)
- Corneal erosion (Grade 4): 0 n (%)
- Cough (Grade 4): 0 n (%)
- Diarrhea (Grade 4): 0 n (%)
- Disseminated intravascular coagulation (Grade 4): 0 n (%)
- Dysesthesia (Grade 4): 0 n (%)
- Dysgeusia (Grade 4): 0 n (%)
- ECG prolonged QT interval (Grade 4): 0 n (%)
- Elevated ALT (Grade 4): 0 n (%)
- Elevated AST (Grade 4): 0 n (%)
- Elevated blood creatine phosphokinase (Grade 4): 1 (4.2%) n (%)
- Elevated blood lactate dehydrogenase (Grade 4): 0 n (%)
- Elevated liver enzymes (ALT, AST, and alkaline phosphatase) (Grade 4): 0 n (%)
- Epistaxis (Grade 4): 0 n (%)
- Febrile neutropenia (Grade 4): 0 n (%)
- Headache (Grade 4): 0 n (%)
- Hematoma (Grade 4): 0 n (%)
- Hypertension (Grade 4): 0 n (%)
- Hypokalemia (Grade 4): 0 n (%)
- Hypotension (Grade 4): 0 n (%)
- Hypoxia (Grade 4): 0 n (%)
- Increased amylase (Grade 4): 0 n (%)
- Insomnia (Grade 4): 0 n (%)
- Lung infection (Grade 4): 0 n (%)
- Nausea (Grade 4): 0 n (%)
- Pleural effusion (Grade 4): 0 n (%)
- Pneumonia (Grade 4): 0 n (%)
- Pyrexia (Grade 4): 0 n (%)
- Rash (Grade 4): 0 n (%)
- Renal impairment (Grade 4): 0 n (%)
- Sepsis (Grade 4): 0 n (%)
- Somnolence (Grade 4): 0 n (%)
- Stomatitis (Grade 4): 0 n (%)
- Subdural hematoma (Grade 4): 0 n (%)
- Syncope (Grade 4): 0 n (%)
- Thrombocytopenia (Grade 4): 2 (8.3%) n (%)
- Tumor-associated fever (Grade 4): 0 n (%)
- Vomiting (Grade 4): 0 n (%)
- Anemia (Grade 5): 0 n (%)
- Bone pain (Grade 5): 0 n (%)
- Constipation (Grade 5): 0 n (%)
- Corneal erosion (Grade 5): 0 n (%)
- Cough (Grade 5): 0 n (%)
- Diarrhea (Grade 5): 0 n (%)
- Disseminated intravascular coagulation (Grade 5): 0 n (%)
- Dysesthesia (Grade 5): 0 n (%)
- Dysgeusia (Grade 5): 0 n (%)
- ECG prolonged QT interval (Grade 5): 0 n (%)
- Elevated ALT (Grade 5): 0 n (%)
- Elevated AST (Grade 5): 0 n (%)
- Elevated blood creatine phosphokinase (Grade 5): 0 n (%)
- Elevated blood lactate dehydrogenase (Grade 5): 0 n (%)
- Elevated liver enzymes (ALT, AST, and alkaline phosphatase) (Grade 5): 0 n (%)
- Epistaxis (Grade 5): 0 n (%)
- Febrile neutropenia (Grade 5): 0 n (%)
- Headache (Grade 5): 0 n (%)
- Hematoma (Grade 5): 0 n (%)
- Hypertension (Grade 5): 0 n (%)
- Hypokalemia (Grade 5): 0 n (%)
- Hypotension (Grade 5): 0 n (%)
- Hypoxia (Grade 5): 0 n (%)
- Increased amylase (Grade 5): 0 n (%)
- Insomnia (Grade 5): 0 n (%)
- Lung infection (Grade 5): 0 n (%)
- Nausea (Grade 5): 0 n (%)
- Pleural effusion (Grade 5): 0 n (%)
- Pneumonia (Grade 5): 0 n (%)
- Pyrexia (Grade 5): 0 n (%)
- Rash (Grade 5): 0 n (%)
- Renal impairment (Grade 5): 0 n (%)
- Sepsis (Grade 5): 0 n (%)
- Somnolence (Grade 5): 0 n (%)
- Stomatitis (Grade 5): 0 n (%)
- Subdural hematoma (Grade 5): 1 (4.2%) n (%)
- Syncope (Grade 5): 0 n (%)
- Thrombocytopenia (Grade 5): 0 n (%)
- Tumor-associated fever (Grade 5): 0 n (%)
- Vomiting (Grade 5): 0 n (%)
- patients who experienced at least 1 AE (SAF, all doses): 24 patients
- patients with AEs resulting in permanent discontinuation of gilteritinib (all doses, 6 of 24 patients): 25%
- patients with serious AEs (all doses, 7 of 24 patients): 29.2%
- patients with drug-related grade ≥3 AEs (all doses, 9 patients): 37.5%
- Drug-related AE: pyrexia (all doses, n = 3/24): 12.5%
- grade ≥3 AE: disseminated intravascular coagulation (all doses, n = 3/24): 12.5%
- grade ≥3 AE: elevated blood creatine phosphokinase (all doses, n = 3/24): 12.5%
- grade ≥3 AE: febrile neutropenia (all doses, n = 3/24): 12.5%
- grade ≥3 AE: pneumonia (all doses, n = 3/24): 12.5%
- Drug-related AE: diarrhea (all doses, n = 4/24): 16.7%
- Drug-related AE: hypertension (all doses, n = 4/24): 16.7%
- Drug-related AE: stomatitis (all doses, n = 4/24): 16.7%
- Drug-related AE: thrombocytopenia (all doses, n = 4/24): 16.7%
- grade ≥3 AE: thrombocytopenia (all doses, n = 4/24): 16.7%
- Drug-related AE: renal impairment (all doses, n = 5/24): 20.8%
- Drug-related AE: elevated blood lactate dehydrogenase (all doses, n = 6/24): 25%
- Drug-related AE: elevated blood creatine phosphokinase (all doses, n = 7/24): 29.2%
- Drug-related AE: elevated liver enzyme levels (all doses, n = 8/24): 33.3%
- patients with grade ≥3 AEs (all doses, n = 16/24): 66.7%
- patients with at least 1 treatment-related AE (all doses, n = 22/24): 91.7%
- AE: febrile neutropenia (any grade, all doses, n = 5/24): 20.8%
- AE: hypertension (any grade, all doses, n = 5/24): 20.8%
- AE: renal impairment (any grade, all doses, n = 5/24): 20.8%
- AE: stomatitis (any grade, all doses, n = 5/24): 20.8%
- AE: diarrhea (any grade, all doses, n = 7/24): 29.2%
- AE: pyrexia (any grade, all doses, n = 7/24): 29.2%
- AE: elevated blood lactate dehydrogenase (any grade, all doses, n = 8/24): 33.3%
- AE: elevated blood creatine phosphokinase (any grade, all doses, n = 9/24): 37.5%
- AE: elevated liver enzymes (ALT, AST, alkaline phosphatase) (any grade, all doses, n = 9/24): 37.5%
- drug-related AE leading to treatment discontinuation: pneumonia (n = 2/24): 8.3%
- drug-related grade ≥3 AE: pneumonia (n = 2, 40 and 300 mg/d): 8.3%
- drug-related grade ≥3 AE: anemia (n = 2, 200 and 300 mg/d): 8.3%
- drug-related grade ≥3 AE: febrile neutropenia (n = 2, 200 and 300 mg/d): 8.3%
- drug-related grade ≥3 AE: increased blood creatine phosphokinase (n = 3, 200 and 300 mg/d): 12.5%
- drug-related grade ≥3 AE: thrombocytopenia (n = 4, 200 and 300 mg/d): 16.7%
- patients who experienced DLTs during Cycle 0 and Cycle 1 (of the 24 patients in the SAF): 3 patients
- maximum tolerated dose (MTD) (once-daily oral, Bayesian CRM and investigator opinion): 200 mg/day
- recommended dose (RD) (once-daily oral, for subsequent studies): 120 mg/day
